Shown are actives, neighbours in structure and some others; about 9.4% of the full set was active somewhere.
Mdm2 MdmX PPI: disrupts the human Mdm2-MdmX interaction | O15151+Q00987 | SaOS-2 split-luciferase Mdm2/MdmX complementation, luminescence | inhibition, % at 8 µM | 330,000 compounds, 3% hits;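 active means inhibition of at least 50% at 8 µM in the primary screen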
Target sequence (O15151 whole entry, looked up): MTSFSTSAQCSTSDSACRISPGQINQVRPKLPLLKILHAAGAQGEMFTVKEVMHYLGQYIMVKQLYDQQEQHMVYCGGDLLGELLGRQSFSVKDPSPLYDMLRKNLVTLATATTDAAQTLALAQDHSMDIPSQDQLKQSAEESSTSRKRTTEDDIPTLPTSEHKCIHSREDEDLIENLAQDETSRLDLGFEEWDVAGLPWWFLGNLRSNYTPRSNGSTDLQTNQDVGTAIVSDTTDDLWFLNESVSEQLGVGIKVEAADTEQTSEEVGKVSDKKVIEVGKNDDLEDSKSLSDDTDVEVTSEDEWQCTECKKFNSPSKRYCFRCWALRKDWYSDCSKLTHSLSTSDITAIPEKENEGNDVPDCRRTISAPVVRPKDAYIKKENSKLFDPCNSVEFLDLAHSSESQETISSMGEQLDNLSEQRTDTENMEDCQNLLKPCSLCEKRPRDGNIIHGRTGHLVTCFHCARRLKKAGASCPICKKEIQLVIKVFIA
Target sequence (Q00987 whole entry, looked up): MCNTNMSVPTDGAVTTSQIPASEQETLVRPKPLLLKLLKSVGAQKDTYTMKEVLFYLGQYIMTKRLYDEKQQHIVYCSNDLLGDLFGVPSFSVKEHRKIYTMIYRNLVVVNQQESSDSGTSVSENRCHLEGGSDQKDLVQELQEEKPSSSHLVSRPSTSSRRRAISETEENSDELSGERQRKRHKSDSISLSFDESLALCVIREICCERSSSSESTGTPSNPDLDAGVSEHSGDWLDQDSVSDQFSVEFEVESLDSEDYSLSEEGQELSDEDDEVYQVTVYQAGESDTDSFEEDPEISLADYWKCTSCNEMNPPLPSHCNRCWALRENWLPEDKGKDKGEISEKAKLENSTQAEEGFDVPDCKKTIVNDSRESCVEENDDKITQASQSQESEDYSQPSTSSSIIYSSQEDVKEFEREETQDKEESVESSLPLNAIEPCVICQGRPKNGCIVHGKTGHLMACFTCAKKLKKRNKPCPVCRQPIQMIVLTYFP
CSC inhib: cancer stem cell inhibition; inhibition, % at 7.5 µM; 300,000 compounds, 1.1% hits; cancer stem cell-like cells viability, luminescence; AID 2717; in the data active means inhibition above about 75%; inconclusive means no clear call, values can overlap the other calls; tested in HMLE shEcad cells
L major viab: reduces viability of Leishmania major promastigotes; resazurin fluorescence viability; inhibition, % at 10 µM; 200,000 compounds, 9% hits; AID 1063; in the data active means inhibition above about 50%;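 further: promastigotes grown with compound for 44 hours at 28 °C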
T cruzi inh: T. cruzi replication inhibition; T. cruzi beta-gal in NIH3T3, luminescence, 90 h; inhibition, % (concentration not given with the values); 300,000 compounds, 1.4% hits;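 active means mean inhibition across valid replicates above about 55%, limit read from the data; inconclusive means mean below that limit but half or more replicates reach it; inactive means mean below it, under half of replicates reach it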;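 further: signal also drops with host cell toxicity which is not excluded here; 0% = plate median of DMSO wells and 100% = zero luminescence signal; higher percent means less beta-gal luminescence so fewer parasites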
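Test system: β-gal T. cruzi (Tulahuen C4) inside NIH/3T3 cells / Quantity: 5,000 cells/well / Measured by: luminescence from GalScreen with 0.05% NP40, read after 60 min / Medium: DMEM plus 2% FBS / Measure: parasite load inhibition, % / Reagent: Tulahuen C4 trypomastigotes, 5000/well / Schedule: co-culture of at least 90 h after 3 h attachment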
Beta cell apopt: beta cell apoptosis inhibition. 300,000 compounds, 0.8% hits. protection from apoptosis, % (test concentration not listed). INS-1E cytokine-induced death, ATP luminescence, 48 h; percent of positive-control rescue, neutral wells zero. AID 435005;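 active means Every replicate reaches about 75%, or at least half do and their mean reaches it too, limit read from the data; inconclusive means At least half of replicates reach the limit but their mean does not; inactive means Under half of replicates reach the limit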;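 further: 0% = cytokine-treated negative control wells and 100% = positive control rescue; higher means more ATP so stronger rescue from cytokine killing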
SKKanGAS inh: SKKanGAS growth inhibition; S. pyogenes SKKanGAS, kanamycin growth, BacTiter-Glo, 6 h; 300,000 compounds, 1.3% hits; inhibition, % at 7.5 µM;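 active means mean replicate score, as percent of positive control median, at least 50; inconclusive means mean below 50 but one replicate at or above 50; inactive means mean and every replicate below 50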;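 further: strain carries kanamycin resistance gene driven by streptokinase promoter and grows in 40 µg/ml kanamycin; loss of luminescence reflects streptokinase promoter inhibition or plain growth inhibition; 0% = median of DMSO wells and 100% = positive control at its reference dose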
Mdm2 MdmX conf: confirmation of human Mdm2/MdmX interaction inhibitors; inhibition, % at 8 µM; Mdm2-MdmX binding, luminescent assay; shares compounds with Mdm2 MdmX PPI; 10,000 compounds, 55% hits; AID 489028; in the data active means inhibition above about 40%
FLuc counter: counter-screen for Mdm2/MdmX inhibitors: full-length luciferase | shares compounds with Mdm2 MdmX PPI | SaOS-2 full-length luciferase counterscreen, luminescence | inhibition, % at 8 µM | 6,200 compounds, 77% hits | AID 504607;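 active means mean inhibition at 8 µM reaching about 37%, which flags the compound as non-specific, limit read from the data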;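 further: p53-null SaOS-2 cells with luciferase driven by a doxycycline-inducible promoter; compound on cells about two nights before reading with doxycycline added after day one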
Numbers without * were called inactive; ? = inconclusive; / = no result given.

SMILES	Mdm2 MdmX PPI	CSC inhib	L major viab	T cruzi inh	Beta cell apopt	SKKanGAS inh	Mdm2 MdmX conf	others
CC(C)c1ccc(N2C(=O)NC(=O)/C(=C\C=C\c3ccco3)C2=O)cc1	56*	99*	67*	-6	-18	7	22
O=[N+]([O-])c1ccc(NC2CCN(Cc3ccccc3)CC2)c2ccncc12	64*	0	/	60*	-2	-4	36
O=[N+]([O-])c1ccccc1-c1cc(-c2ccccc2)cc(-c2ccccc2)[n+]1Cc1ccccc1Cl	88*	36	/	56*	134*	18	69*	FLuc counter=22
c1ccc2c(N3CCNCC3)nsc2c1	53*	13	-4	-5	2	2	64*	FLuc counter=30
CCOP(=O)(OCC)C(NC(=O)C(C)C)C(Cl)(Cl)Cl (stereo unspecified)	23	-12	-3	-3	-6	15	/
O=C(/C=C/c1ccc2c(c1)OCO2)c1c(O)n(CCc2ccccc2)c(=O)[nH]c1=O	65*	56	/	-3	-12	22	26
Cc1ccc(C)c(OCC(=O)N2CCN(Cc3ccc4c(c3)OCO4)CC2)c1	15	1	20	17	-15	0	/
C[C@@H]1C[C@H]2OC(=O)C3(CO3)[C@H]2[C@H](O)[C@]2(C)C(=O)C3OC3[C@@H]12 (stereo partly specified)	51*	58	/	-41	-8	-3	36	FLuc counter=21
COc1cc(/C=C/C(=O)c2c(O)n(CCc3ccccc3)c(=O)[nH]c2=O)ccc1O	53*	-11	89*	-37	-6	20	46*	FLuc counter=48*
COC(=O)C1=C(c2ccc(F)cc2F)C[C@@H]2CC[C@H]1N2C(=O)NC1Cc2ccccc2C1	-17	-4	/	/	-16	/	/
COC(=O)C1=C(c2cc3ccccc3s2)C[C@@H]2CC[C@H]1N2C(=O)N1CCOCC1	55*	53	/	-18	-2	-2	55*	FLuc counter=55*
CCCCCn1c(N)c(C(=O)NCc2cccs2)c2nc3ccccc3nc21	25	32	8	21	-16	10	/
Cc1ccc(/C=C2\C(=O)NC(=S)N(c3ccc(F)cc3)C2=O)s1	80*	28	100*	-25	-11	14	4
CCN(CC)C(=O)c1ccc(NC(=O)c2cn(-c3ccccc3)nc2-c2ccc(OC)cc2)cc1	49	2	/	25	4	27	/
Oc1cc(Cl)ccc1Oc1ccc(Cl)cc1Cl	66*	13	/	-10	3	17	17
COC12C(COC(N)=O)C3=C(C(=O)C(C)=C(N)C3=O)N1CC1C2N1C (stereo unspecified)	74*	-3	/	58*	-3	111*	39
CCOC(=O)c1[nH]ncc1CN1CCCC(C(=O)c2cccc(Cl)c2)C1 (stereo unspecified)	35	-10	/	5	-2	-24	/
COc1cc(OC)cc(C(=O)Nc2ccc(Br)cc2C(=O)c2ccccc2)c1	8	-7	3	29	-4	-10	/
NCCc1c[nH]c2ccc(OCc3ccccc3)cc12	34	-7	/	17	/	13	/
Clc1ccc2sc(C3CCNCC3)nc2c1	-53	0	/	21	-3	-1	/
C=C1C(=O)O[C@@H]2C[C@@H](C)[C@@H]3C=CC(=O)[C@@]3(C)[C@@H](O)[C@H]12	95*	52	/	43	112*	-1	99*	FLuc counter=51*
NC(=O)c1ccc(OCCC(O)N2CC=C(c3ccc(F)cc3)CC2)cc1 (stereo unspecified)	33	-8	/	/	-4	/	/
COc1cc2c(cc1OC)[C@H]1C(=O)c3ccc4c(c3O[C@H]1CO2)C[C@@H](C(C)(C)O)O4	25	-13	/	/	-13	/	/
Cc1ccc(/C=C2\C(=O)NC(=S)N(c3ccc(F)cc3)C2=O)o1	-7	13	/	-24	-1	0	/
COc1ccc(C2NCCc3[nH]cnc32)cc1 (stereo unspecified)	17	1	-6	-11	-3	14	/
SMILES	Mdm2 MdmX PPI	CSC inhib	L major viab	T cruzi inh	Beta cell apopt	SKKanGAS inh	Mdm2 MdmX conf	others
COC(=O)C1=C(c2cccc(OCc3ccccc3)c2)C[C@@H]2CC[C@H]1N2C(=O)NCCCOC(C)C	21	13	/	/	3	/	/
C/C1=C\[C@@H](C)C/C=C/[C@H]2[C@@H]3O[C@]3(C)[C@@H](C)[C@H]3[C@H](Cc4c[nH]c5ccccc45)NC(=O)[C@]32C(=O)/C=C/C(=O)[C@@H]1O	83*	62	-2	24	/	-6	46*	FLuc counter=21
O=[N+]([O-])c1ccc2nc(N3CCNCC3)ccc2c1	10	1	/	16	/	0	/
C[CH2][Hg][S]c1ccccc1C(=O)O	100*	104*	/	/	114*	/	100*	FLuc counter=52*
CC(=O)O[C@@H]1[C@H]2CC[C@@H]3[C@]1(C[C@@H](OC(C)=O)[C@@]1(O)C([C@@H]4O[C@@H]4C1(C)C)[C@]3(C)O)C[C@@]2(C)O (stereo partly specified)	13	-3	-5	8	-8	0	/
COc1cccc(OC)c1C1=NCC(=O)Nc2c1oc1ccc(Br)cc21	70*	58	39	0	26	3	68*	FLuc counter=78*
O=[N+]([O-])c1cc(F)c(N2CCCCCC2)cc1N1CCNCC1	52*	55	101*	3	10	4	27
COC(=O)C1=C(c2cc3ccccc3s2)C[C@@H]2CC[C@H]1N2C(=O)NCCS(C)=O (stereo partly specified)	-15	-4	/	9	-6	-1	/
C[C@@H]1O[C@@H](O[C@@H]2C=C3CCC4C(CC[C@]5(C)[C@@H](c6ccc(=O)oc6)CC[C@]45O)[C@@]3(C)CC2)[C@H](O)[C@H](O)[C@H]1O (stereo partly specified)	83*	101*	/	/	12	/	81*	FLuc counter=49*
O=c1[nH]c(=S)[nH]c(O)c1N=Nc1ccc(SC(F)F)cc1	-23	20	/	-12	3	2	/
Clc1ccc(C[n+]2c(-c3ccccc3)cc(-c3ccccc3)cc2-c2ccccc2)cc1	90*	5	/	56*	122*	1	84*	FLuc counter=19
Cc1cc(-c2ccccc2)cc(-c2ccccc2)[n+]1CCc1ccccc1	61*	16	/	59*	133*	-2	12
CCn1c(O)c(N=Nc2ccc(S(=O)(=O)N3CCOCC3)cc2)c(=O)n(CC)c1=S	58*	15	/	-28	-8	12	21
CN1CCCN(c2ccc([N+](=O)[O-])nc2)CC1	-47	-13	/	-7	1	-5	/
COC(=O)C(C)Oc1cc(C)cc2oc(=O)c3c(c12)CCC3 (stereo unspecified)	52*	-19	-2	4	0	1	27
O=C1CN=C(c2ccc(Br)cc2)c2oc3ccccc3c2N1	58*	-5	-5	2	3	1	22
Cn1c(O)c(C=NC2CCN(Cc3ccccc3)CC2)c(=O)[nH]c1=O	12	-8	/	10	/	0	/
O=C(COc1ccc(Cl)cc1)N1CCN(Cc2ccccc2)CC1	-1	10	39	5	-2	2	/

Screening data deposited in PubChem BioAssay by several laboratories.
